Assay type in all cases: functional
One test concerns Nakaseomyces glabratus. Description: Antifungal activity against Candida glabrata ATCC 36583 after 48 hrs. Particulars: ATCC 36583, 48 h. The method, boiled down: (§1)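 Yeasts grown on Sabouraud dextrose agar, then in Sabouraud liquid medium at 36 °C overnight. Inoculum diluted in MOPS-buffered RPMI-1640 with L-glutamine, pH 7, to 2.5 × 10³ cfu/mL final. Twofold dilutions were made from a 20 mg/mL DMSO stock, with fluconazole as reference and DMSO at most 12.5% final. Incubated at 36 °C, humid, and read visually at 48 h. MIC was the lowest concentration giving no visible turbidity.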

The test system of the next test is Candida albicans. Description: Antifungal activity against Candida albicans ATCC 10231 after 48 hrs. Particulars: ATCC 10231, 48 h. The method, boiled down: as §1
The next test deals with Pseudomonas aeruginosa. Description: Antibacterial activity against Pseudomonas aeruginosa ATCC 27853 after 24 hrs. Particulars: ATCC 27853, 24 h. The method, boiled down:
(§2)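 Twofold broth dilution MIC in Mueller-Hinton broth, pH 6.9, inoculum (1-2) × 10³ cells/mL. Compounds and ampicillin trihydrate were dissolved in DMSO at 20 mg/mL stock and serially diluted from 20 down to 0.005. […] Plates incubated at 36 °C with a humid chamber and read visually after 24 h. MIC was the lowest concentration with no visible turbidity.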

Test [1] deals with Escherichia coli. Description: Antibacterial activity against Escherichia coli ATCC […] after 24 hrs. The procedure, abridged: as §2
The test system of a further test is Bacillus subtilis. The test can be described thus: Antibacterial activity against Bacillus subtilis ATCC 6633 after 24 hrs. As to conditions: ATCC 6633, 24 h. The procedure, abridged:
as §2

Another test deals with Staphylococcus aureus. Description: Antibacterial activity against Staphylococcus aureus ATCC 25923 after 24 hrs. Particulars: ATCC 25923, 24 h. The method, boiled down: as §2
Test [2] deals with Radical scavenging activity. The test can be described thus: Antioxidant activity assessed as DPPH free radical scavenging activity after 20 mins by spectrophotometric analysis. Set-up: concentration or dose not given beside the values. The procedure, abridged: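 Reduction of methanolic DPPH radical, with absorbance recorded at 516 nm and run in triplicate. Percent scavenging was calculated from the initial and final absorbance of each solution.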
In general terms: DPPH is a stable violet radical that fades when it is reduced.

In test [3] the test system is Escherichia coli. Description: Antibacterial activity against Escherichia coli ATCC […]. The procedure, abridged: as §2

Drawing on ChEMBL document CHEMBL1759839, “Synthesis, biopharmaceutical characterization, antimicrobial and antioxidant activities of 1-(4'-O-β-D-glucopyranosyloxy-2'-hydroxyphenyl)-3-aryl-propane-1,3-diones” (2011), this text covers MIC and Activity for eleven compounds.

Converted amounts (≈) assume the structure as drawn.

For the compound `Cc1cccc(C(=O)CC(=O)c2ccc(O[C@@H]3O[C@H](CO)[C@@H](O)[C@H](O)[C@H]3O)cc2O)c1`, the MIC worked out at 10000 mg/L (≈ 23100 µM) in the test on Nakaseomyces glabratus; 2500 mg/L (≈ 5780 µM) in the test on Candida albicans; 10000 mg/L (≈ 23100 µM) against Pseudomonas aeruginosa; 5000 mg/L (≈ 11600 µM) against Escherichia coli [1]; 2500 mg/L (≈ 5780 µM) against Bacillus subtilis; 20 mg/L (≈ 46.3 µM) against Staphylococcus aureus. Also, the Activity in test [2] came to 79.5%.

For `OC(Cn1cncn1)(Cn1cncn1)c1ccc(F)cc1F` [FLUCONAZOLE], the MIC against Nakaseomyces glabratus and in the test with Candida albicans was 10 mg/L (≈ 32.7 µM) throughout.

With `COc1ccc(C(=O)CC(=O)c2ccc(O[C@@H]3O[C@H](CO)[C@@H](O)[C@H](O)[C@H]3O)cc2O)cc1`, the MIC with Nakaseomyces glabratus was found to be 2500 mg/L (≈ 5580 µM); with Candida albicans, 1250 mg/L (≈ 2790 µM); with Pseudomonas aeruginosa, 30 mg/L (≈ 66.9 µM); against Escherichia coli [1], 5000 mg/L (≈ 11200 µM); against Bacillus subtilis, 2500 mg/L (≈ 5580 µM); in the test with Staphylococcus aureus it was 2500 mg/L (≈ 5580 µM). Further, in the test with Escherichia coli [3], the MIC was determined as 5000 mg/L (≈ 11200 µM). In addition, in test [2], the Activity was 73.5%.

On to `O=C(CC(=O)c1ccccc1Cl)c1ccc(O[C@@H]2O[C@H](CO)[C@@H](O)[C@H](O)[C@H]2O)cc1O`, for which the MIC is 5000 mg/L (≈ 11000 µM) against Nakaseomyces glabratus; 5000 mg/L (≈ 11000 µM) against Candida albicans; 20 mg/L (≈ 44.2 µM) against Pseudomonas aeruginosa; 20 mg/L (≈ 44.2 µM) in the test on Escherichia coli [1]; 1250 mg/L (≈ 2760 µM) in the test on Bacillus subtilis; 150 mg/L (≈ 331 µM) in the test on Staphylococcus aureus. Besides, the Activity in test [2] came to 89.1%.

On to `O=C(CC(=O)c1ccc(O[C@@H]2O[C@H](CO)[C@@H](O)[C@H](O)[C@H]2O)cc1O)c1cccc(Cl)c1`, for which the MIC against Nakaseomyces glabratus is 10000 mg/L (≈ 22100 µM); against Candida albicans, 10000 mg/L (≈ 22100 µM); in the test with Pseudomonas aeruginosa, 1250 mg/L (≈ 2760 µM); in the test with Escherichia coli [1], 20 mg/L (≈ 44.2 µM); in the test with Bacillus subtilis, 625 mg/L (≈ 1380 µM); in the test with Staphylococcus aureus it was 150 mg/L (≈ 331 µM). In test [2], the Activity turned out to be 83.5%.

As to `O=C1O[C@H]([C@@H](O)CO)C(O)=C1O`, the Activity in test [2] was 98%.

For the compound `O=C(CC(=O)c1ccc(O[C@@H]2O[C@H](CO)[C@@H](O)[C@H](O)[C@H]2O)cc1O)c1ccc(Cl)cc1`, the MIC in the test on Nakaseomyces glabratus was found to be 5000 mg/L (≈ 11000 µM); in the test on Candida albicans it was 150 mg/L (≈ 331 µM); against Pseudomonas aeruginosa, 20 mg/L (≈ 44.2 µM); in the test on Escherichia coli [1], 70 mg/L (≈ 155 µM); against Bacillus subtilis, 300 mg/L (≈ 662 µM); with Staphylococcus aureus, 150 mg/L (≈ 331 µM). Further, the Activity in test [2] is 84.3%.

Turning to `COc1cccc(C(=O)CC(=O)c2ccc(O[C@@H]3O[C@H](CO)[C@@H](O)[C@H](O)[C@H]3O)cc2O)c1`, the MIC came out at 5000 mg/L (≈ 11200 µM) against Nakaseomyces glabratus; 10000 mg/L (≈ 22300 µM) against Candida albicans; 5000 mg/L (≈ 11200 µM) in the test with Pseudomonas aeruginosa; 2500 mg/L (≈ 5580 µM) with Escherichia coli [1]; 150 mg/L (≈ 335 µM) in the test on Bacillus subtilis; 625 mg/L (≈ 1390 µM) against Staphylococcus aureus. For the same compound, in test [2], the Activity was 77.3%.

In the case of `Cc1ccc(C(=O)CC(=O)c2ccc(O[C@@H]3O[C@H](CO)[C@@H](O)[C@H](O)[C@H]3O)cc2O)cc1`, the MIC worked out at 5000 mg/L (≈ 11600 µM) in the test on Nakaseomyces glabratus; 5000 mg/L (≈ 11600 µM) with Candida albicans; 5000 mg/L (≈ 11600 µM) against Pseudomonas aeruginosa; 5000 mg/L (≈ 11600 µM) against Escherichia coli [1]; 2500 mg/L (≈ 5780 µM) against Bacillus subtilis; 625 mg/L (≈ 1450 µM) with Staphylococcus aureus. Also, in test [2], the Activity was determined as 82%.

Take `O=C(CC(=O)c1ccc(O[C@@H]2O[C@H](CO)[C@@H](O)[C@H](O)[C@H]2O)cc1O)c1ccccc1`: the MIC was determined as 2500 mg/L (≈ 5980 µM) against Nakaseomyces glabratus; 2500 mg/L (≈ 5980 µM) in the test on Candida albicans; 150 mg/L (≈ 359 µM) against Pseudomonas aeruginosa; 1250 mg/L (≈ 2990 µM) in the test on Escherichia coli [1]; 150 mg/L (≈ 359 µM) in the test on Bacillus subtilis; 300 mg/L (≈ 717 µM) in the test on Staphylococcus aureus. Further, the Activity in test [2] worked out at 81.2%.

Consider `CC1(C)S[C@@H]2[C@H](NC(=O)[C@H](N)c3ccccc3)C(=O)N2[C@H]1C(=O)O` [AMPICILLIN], for which the MIC in the test on Pseudomonas aeruginosa stood at 5 mg/L (≈ 14.3 µM); in the test with Escherichia coli [1] it was 10 mg/L (≈ 28.6 µM); in the test with Bacillus subtilis it was 5 mg/L (≈ 14.3 µM); in the test with Staphylococcus aureus, 19 mg/L (≈ 54.4 µM).

Usually MIC stands for the lowest concentration found to suppress growth.
